Assays:
[1] = Half life in Sprague-Dawley rat at 0.5 mg/kg, iv and 1 mg/kg, po; format: ADME, organism-based; conditions: in vivo
Outline: (§1)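 Male Sprague-Dawley rats, cassette dosing. Compounds were given as an iv bolus and as an oral suspension. Blood samples were taken at intervals up to 24 h, processed by protein precipitation and analysed by HPLC-MS/MS.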

[2] = Blood clearance in Sprague-Dawley rat at 0.5 mg/kg, iv and 1 mg/kg, po; format: ADME, organism-based; conditions: whole blood; outline: as §1
[3] = Oral bioavailability in Sprague-Dawley rat at 1 mg/kg; format: ADME, organism-based; conditions: in vivo; outline: as §1
[4] = target: T1, 5-hydroxytryptamine receptor 2C (Homo sapiens, UniProt P28335); test: Antagonist activity at human 5HT2C receptor expressed in human SH-SY5Y cells by FLIPR assay; format: functional, cell-based
T1 sequence (P28335 whole entry): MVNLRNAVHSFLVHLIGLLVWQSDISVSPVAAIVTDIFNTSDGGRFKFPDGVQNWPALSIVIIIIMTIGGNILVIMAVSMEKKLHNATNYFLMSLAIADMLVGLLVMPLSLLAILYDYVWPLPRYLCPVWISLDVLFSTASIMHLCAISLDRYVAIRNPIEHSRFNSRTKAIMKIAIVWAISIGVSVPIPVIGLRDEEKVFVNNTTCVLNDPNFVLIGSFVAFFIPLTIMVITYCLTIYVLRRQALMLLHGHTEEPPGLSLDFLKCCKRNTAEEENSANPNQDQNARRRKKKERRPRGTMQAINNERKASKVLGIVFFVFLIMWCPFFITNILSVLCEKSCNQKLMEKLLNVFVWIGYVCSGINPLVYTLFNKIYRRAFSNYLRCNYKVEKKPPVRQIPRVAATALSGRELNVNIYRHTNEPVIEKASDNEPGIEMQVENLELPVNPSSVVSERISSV

[5] = target: 5-hydroxytryptamine receptor 2B (Homo sapiens, UniProt P41595); test: Antagonist activity at human 5HT2B receptor expressed in human SH-SY5Y cells by FLIPR assay
Sequence of 5-hydroxytryptamine receptor 2B (P41595 whole entry): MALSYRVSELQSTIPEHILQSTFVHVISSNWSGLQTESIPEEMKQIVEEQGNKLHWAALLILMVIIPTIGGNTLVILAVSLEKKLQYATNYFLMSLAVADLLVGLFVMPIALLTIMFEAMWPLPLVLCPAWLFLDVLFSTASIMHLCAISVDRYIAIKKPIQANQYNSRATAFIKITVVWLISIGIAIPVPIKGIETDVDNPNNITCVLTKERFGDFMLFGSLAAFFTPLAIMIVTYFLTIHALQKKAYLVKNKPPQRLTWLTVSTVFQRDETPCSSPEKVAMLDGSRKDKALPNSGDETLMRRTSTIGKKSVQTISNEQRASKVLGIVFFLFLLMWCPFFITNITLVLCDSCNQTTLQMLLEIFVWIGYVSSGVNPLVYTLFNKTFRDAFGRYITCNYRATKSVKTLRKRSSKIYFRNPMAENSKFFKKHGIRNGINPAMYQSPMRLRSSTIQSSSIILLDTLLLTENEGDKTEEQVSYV

Cytochrome P450 2C19 = Cytochrome P450 2C19 (Homo sapiens, UniProt P33261); test: Inhibition of human CYP2C19 transfected in bactosome expression system by spectrofluorimetry; format: ADME
Sequence of Cytochrome P450 2C19 (P33261 whole entry): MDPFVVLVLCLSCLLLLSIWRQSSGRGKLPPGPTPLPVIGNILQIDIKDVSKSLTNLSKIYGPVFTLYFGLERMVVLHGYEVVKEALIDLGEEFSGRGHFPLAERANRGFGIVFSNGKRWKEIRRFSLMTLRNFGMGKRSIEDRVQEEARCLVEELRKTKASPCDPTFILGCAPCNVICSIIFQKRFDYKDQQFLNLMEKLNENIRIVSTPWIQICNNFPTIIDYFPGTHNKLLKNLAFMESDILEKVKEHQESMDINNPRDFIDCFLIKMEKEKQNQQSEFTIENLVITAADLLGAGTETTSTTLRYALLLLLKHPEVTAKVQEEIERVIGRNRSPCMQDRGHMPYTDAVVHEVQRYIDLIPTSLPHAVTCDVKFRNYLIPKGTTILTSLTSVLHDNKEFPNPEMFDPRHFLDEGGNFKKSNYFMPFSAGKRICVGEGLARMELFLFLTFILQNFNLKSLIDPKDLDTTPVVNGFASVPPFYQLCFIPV
Outline: (§2)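 Recombinant human CYP Bactosomes (0.1 mg/mL) in 50 mM phosphate buffer, pH 7.4. Compound at 0.1-10 μM was preincubated with fluorogenic substrate for 10 min at 37 °C, and the reaction was started with an NADPH regenerating system. Metabolite fluorescence was followed for 10 min. Substrates: 1A2 ethoxyresorufin 0.5 μM; 2C9 FCA 50 μM; 2C19 BMC 10 μM; 2D6 MMC 10 μM; 3A4 DEF 1 μM or 7-BQ 25 μM. Run in triplicate.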

[6] = Fraction unbound in rat blood; format: ADME, tissue-based
[7] = target: 5-hydroxytryptamine receptor 2A (Rattus norvegicus, UniProt P14842); test: Displacement of [3H]ketanserin from 5HT2A receptor in Sprague-Dawley rat cortical membrane by liquid scintillation counting
Sequence of 5-hydroxytryptamine receptor 2A (Rattus norvegicus, UniProt P14842) (P14842 whole entry): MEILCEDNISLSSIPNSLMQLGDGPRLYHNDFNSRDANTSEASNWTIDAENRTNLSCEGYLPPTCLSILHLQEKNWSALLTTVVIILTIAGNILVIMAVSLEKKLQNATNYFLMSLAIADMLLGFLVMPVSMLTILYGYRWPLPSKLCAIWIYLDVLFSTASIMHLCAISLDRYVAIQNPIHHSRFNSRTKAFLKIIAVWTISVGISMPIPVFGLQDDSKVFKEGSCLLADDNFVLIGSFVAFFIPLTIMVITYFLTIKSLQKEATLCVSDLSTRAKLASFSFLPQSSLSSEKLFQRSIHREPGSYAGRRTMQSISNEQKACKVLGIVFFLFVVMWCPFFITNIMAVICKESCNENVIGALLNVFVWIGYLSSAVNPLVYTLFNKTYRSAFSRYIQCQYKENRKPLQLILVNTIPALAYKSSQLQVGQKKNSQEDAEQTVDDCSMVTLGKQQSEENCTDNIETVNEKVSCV
Outline: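 Cerebral cortex membranes from male Sprague-Dawley rats (200-250 g), 50 μg/well. Incubated with 1 nM [3H]ketanserin in 50 mM Tris-HCl, 10 mM MgCl2, pH 7.4, for 1 h at 37 °C with shaking. Filtered on PEI-soaked GF/B and counted by scintillation. Nonspecific binding with 10 μM mianserin. Ki by Cheng-Prusoff; mean of two experiments in duplicate.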

[8] = target: Voltage-gated inwardly rectifying potassium channel KCNH2 (Homo sapiens, UniProt Q12809); test: Displacement of [3H]dofetilide from human ERG by scintillation proximity assay
Sequence of Voltage-gated inwardly rectifying potassium channel KCNH2 (Q12809 whole entry): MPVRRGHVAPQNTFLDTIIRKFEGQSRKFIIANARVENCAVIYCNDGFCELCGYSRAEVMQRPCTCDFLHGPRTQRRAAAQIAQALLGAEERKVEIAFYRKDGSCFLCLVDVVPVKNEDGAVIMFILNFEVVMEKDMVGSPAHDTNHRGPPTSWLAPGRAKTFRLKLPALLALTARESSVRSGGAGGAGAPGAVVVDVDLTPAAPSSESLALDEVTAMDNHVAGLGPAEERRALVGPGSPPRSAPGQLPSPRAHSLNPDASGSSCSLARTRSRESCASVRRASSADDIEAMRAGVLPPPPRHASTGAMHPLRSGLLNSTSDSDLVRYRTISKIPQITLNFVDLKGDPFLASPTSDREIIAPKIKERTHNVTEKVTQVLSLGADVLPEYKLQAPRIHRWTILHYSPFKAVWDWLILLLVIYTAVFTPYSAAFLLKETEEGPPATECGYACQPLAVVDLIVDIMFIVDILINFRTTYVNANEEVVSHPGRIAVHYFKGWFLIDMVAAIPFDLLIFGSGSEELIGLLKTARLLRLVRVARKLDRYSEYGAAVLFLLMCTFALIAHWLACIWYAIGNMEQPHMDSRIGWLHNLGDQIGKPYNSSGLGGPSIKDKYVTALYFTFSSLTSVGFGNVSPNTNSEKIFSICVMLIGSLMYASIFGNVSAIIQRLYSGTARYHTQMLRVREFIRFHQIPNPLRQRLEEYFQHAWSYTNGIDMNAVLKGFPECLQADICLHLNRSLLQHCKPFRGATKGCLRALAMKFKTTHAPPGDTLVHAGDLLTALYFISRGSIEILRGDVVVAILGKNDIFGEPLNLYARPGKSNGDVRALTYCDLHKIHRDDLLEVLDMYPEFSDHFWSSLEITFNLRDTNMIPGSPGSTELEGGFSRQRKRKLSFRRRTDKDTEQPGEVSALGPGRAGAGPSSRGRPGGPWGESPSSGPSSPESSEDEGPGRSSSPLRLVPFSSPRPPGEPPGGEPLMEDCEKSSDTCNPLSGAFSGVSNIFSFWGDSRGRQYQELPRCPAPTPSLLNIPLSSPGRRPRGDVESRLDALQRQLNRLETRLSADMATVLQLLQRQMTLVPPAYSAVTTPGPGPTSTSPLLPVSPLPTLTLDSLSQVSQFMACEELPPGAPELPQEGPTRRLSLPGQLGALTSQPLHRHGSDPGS

[9] = Fraction unbound in rat brain; format: ADME, tissue-based
Cytochrome P450 1A2 = target: T2, Cytochrome P450 1A2 (Homo sapiens, UniProt P05177); test: Inhibition of human CYP1A2 transfected in bactosome expression system by spectrofluorimetry; format: ADME; outline: as §2
T2 sequence (P05177 whole entry): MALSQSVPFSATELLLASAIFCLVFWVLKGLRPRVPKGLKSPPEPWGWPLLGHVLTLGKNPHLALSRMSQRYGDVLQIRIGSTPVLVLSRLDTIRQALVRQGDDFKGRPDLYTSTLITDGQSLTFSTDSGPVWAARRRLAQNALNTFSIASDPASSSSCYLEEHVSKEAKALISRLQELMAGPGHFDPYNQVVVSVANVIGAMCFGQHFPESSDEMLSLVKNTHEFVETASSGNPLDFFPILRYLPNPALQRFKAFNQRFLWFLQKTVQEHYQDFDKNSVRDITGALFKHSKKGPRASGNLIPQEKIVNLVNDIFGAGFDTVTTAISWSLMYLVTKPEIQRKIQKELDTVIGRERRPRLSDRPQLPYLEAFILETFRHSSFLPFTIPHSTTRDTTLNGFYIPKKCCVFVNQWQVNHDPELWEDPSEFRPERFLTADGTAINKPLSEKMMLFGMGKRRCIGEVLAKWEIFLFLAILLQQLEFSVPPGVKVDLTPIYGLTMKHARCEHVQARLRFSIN

Histamine H1 receptor [10] = target: Histamine H1 receptor (Rattus norvegicus, UniProt P31390); test: Displacement of [3H]pyrilamine from histamine H1 receptor in Sprague-Dawley rat cortical membrane by liquid scintillation counting
Sequence of Histamine H1 receptor (Rattus norvegicus, UniProt P31390) (P31390 whole entry): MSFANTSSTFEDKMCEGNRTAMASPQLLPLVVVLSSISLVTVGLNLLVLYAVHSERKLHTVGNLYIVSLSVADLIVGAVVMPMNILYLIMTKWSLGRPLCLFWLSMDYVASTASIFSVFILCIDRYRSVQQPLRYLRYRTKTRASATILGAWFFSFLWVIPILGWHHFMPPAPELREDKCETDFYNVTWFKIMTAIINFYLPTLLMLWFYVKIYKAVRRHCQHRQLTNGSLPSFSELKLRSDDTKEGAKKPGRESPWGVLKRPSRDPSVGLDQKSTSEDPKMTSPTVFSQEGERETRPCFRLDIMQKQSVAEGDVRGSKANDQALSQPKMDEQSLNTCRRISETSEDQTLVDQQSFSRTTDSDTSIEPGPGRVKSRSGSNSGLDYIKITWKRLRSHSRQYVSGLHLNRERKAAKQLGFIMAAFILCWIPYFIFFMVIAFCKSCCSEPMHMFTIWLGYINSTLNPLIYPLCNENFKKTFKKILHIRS
Outline: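 Cerebral cortex membranes from male Sprague-Dawley rats (200-250 g), 150 μg/well. Incubated with 0.6 nM [3H]pyrilamine in 50 mM HEPES, pH 7.4, for 2 h at room temperature. Filtered on PEI-soaked GF/B and counted by scintillation. Nonspecific binding with 10 μM cetirizine. Ki by Cheng-Prusoff; mean of two experiments in duplicate.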

Cytochrome P450 2D6 = Cytochrome P450 2D6 (Homo sapiens, UniProt P10635); test: Inhibition of human CYP2D6 transfected in bactosome expression system by spectrofluorimetry; format: ADME; outline: as §2
Sequence of Cytochrome P450 2D6 (P10635 whole entry): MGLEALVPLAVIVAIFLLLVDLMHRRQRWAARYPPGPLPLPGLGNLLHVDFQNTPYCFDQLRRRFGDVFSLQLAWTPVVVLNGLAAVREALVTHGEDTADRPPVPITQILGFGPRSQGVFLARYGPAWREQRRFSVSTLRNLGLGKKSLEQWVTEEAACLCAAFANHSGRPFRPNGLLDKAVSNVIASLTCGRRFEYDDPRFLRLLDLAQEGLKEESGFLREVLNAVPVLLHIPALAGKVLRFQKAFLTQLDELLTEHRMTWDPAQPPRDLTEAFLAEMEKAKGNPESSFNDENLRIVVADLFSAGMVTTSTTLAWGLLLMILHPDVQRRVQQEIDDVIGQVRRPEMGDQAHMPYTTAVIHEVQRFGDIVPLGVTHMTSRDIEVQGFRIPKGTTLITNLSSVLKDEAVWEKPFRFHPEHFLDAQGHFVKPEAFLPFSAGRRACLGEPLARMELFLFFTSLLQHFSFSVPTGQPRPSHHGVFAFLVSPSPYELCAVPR

Histamine H1 receptor [11] = target: Histamine H1 receptor (Homo sapiens, UniProt P35367); test: Antagonist activity against human histamine H1 receptor expressed in CHO cells by FLIPR assay; format: functional, cell-based
Sequence of Histamine H1 receptor (Homo sapiens, UniProt P35367) (P35367 whole entry): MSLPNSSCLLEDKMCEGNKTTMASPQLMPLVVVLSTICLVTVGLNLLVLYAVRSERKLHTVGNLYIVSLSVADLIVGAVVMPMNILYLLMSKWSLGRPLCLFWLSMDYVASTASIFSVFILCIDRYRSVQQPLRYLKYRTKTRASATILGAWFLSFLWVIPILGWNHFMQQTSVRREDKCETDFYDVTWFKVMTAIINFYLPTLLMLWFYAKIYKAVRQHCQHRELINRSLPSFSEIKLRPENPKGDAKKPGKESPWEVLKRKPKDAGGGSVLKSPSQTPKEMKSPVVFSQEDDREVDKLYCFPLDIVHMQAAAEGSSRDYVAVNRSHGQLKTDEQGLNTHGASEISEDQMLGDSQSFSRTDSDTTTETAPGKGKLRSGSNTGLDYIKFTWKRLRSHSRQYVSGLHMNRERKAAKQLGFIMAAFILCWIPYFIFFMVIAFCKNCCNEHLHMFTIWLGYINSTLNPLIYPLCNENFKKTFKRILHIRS

[12] = Ratio of drug level in brain to blood in Sprague-Dawley rat at 0.5 mg/kg, iv and 1 mg/kg, po; format: ADME, organism-based; conditions: read-out: BBR
Outline: (§3)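 Male Sprague-Dawley rats, cassette dosing, iv bolus or oral suspension. Blood and brain levels were measured by protein precipitation and HPLC-MS/MS. Brain:blood ratio was taken from AUC0-8h after oral dosing, or at 1 h after iv dosing for one compound.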

[13] = target: 5-hydroxytryptamine receptor 2A (Homo sapiens, UniProt P28223); test: Antagonist activity at human 5HT2A receptor expressed in HEK cells assessed as inhibition of intracellular calcium accumulation by aequorin assay; format: functional, cell-based, HEK293
Sequence of 5-hydroxytryptamine receptor 2A (Homo sapiens, UniProt P28223) (P28223 whole entry): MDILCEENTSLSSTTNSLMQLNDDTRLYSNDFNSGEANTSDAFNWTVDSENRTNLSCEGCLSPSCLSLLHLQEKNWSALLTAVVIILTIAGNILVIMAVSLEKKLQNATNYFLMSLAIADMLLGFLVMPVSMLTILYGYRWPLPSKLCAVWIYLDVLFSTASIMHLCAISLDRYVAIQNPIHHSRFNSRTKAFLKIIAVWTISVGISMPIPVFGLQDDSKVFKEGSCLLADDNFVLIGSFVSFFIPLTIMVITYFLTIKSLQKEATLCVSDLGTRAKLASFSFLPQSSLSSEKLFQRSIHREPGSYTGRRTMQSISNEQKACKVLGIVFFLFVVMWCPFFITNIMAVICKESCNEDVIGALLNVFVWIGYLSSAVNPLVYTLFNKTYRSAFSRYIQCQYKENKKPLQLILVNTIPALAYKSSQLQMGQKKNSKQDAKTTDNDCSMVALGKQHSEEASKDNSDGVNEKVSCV

Cytochrome P450 3A4 = Cytochrome P450 3A4 (Homo sapiens, UniProt P08684); test: Inhibition of human CYP3A4 transfected in bactosome expression system by spectrofluorimetry; format: ADME; outline: as §2
[14] = Volume of distribution at steady state in Sprague-Dawley rat at 0.5 mg/kg, iv and 1 mg/kg, po; format: ADME, organism-based; conditions: in vivo, read-out: Vdss; outline: as §1
Cytochrome P450 2C9 = Cytochrome P450 2C9 (Homo sapiens, UniProt P11712); test: Inhibition of human CYP2C9 transfected in bactosome expression system by spectrofluorimetry; format: ADME; outline: as §2
[15] = Blood clearance in Sprague-Dawley rat at 1 mg/kg, iv and 3 mg/kg, po; format: ADME, organism-based; conditions: whole blood; outline: as §1
[16] = Half life in Sprague-Dawley rat at 1 mg/kg, iv and 3 mg/kg, po; format: ADME, organism-based; conditions: in vivo; outline: as §1
[17] = Ratio of drug level in brain to blood in Sprague-Dawley rat at 1 mg/kg, iv and 3 mg/kg, po; format: ADME, organism-based; conditions: read-out: BBR; outline: as §3
[18] = Volume of distribution at steady state in Sprague-Dawley rat at 1 mg/kg, iv and 3 mg/kg, po; format: ADME, organism-based; conditions: in vivo, read-out: Vdss; outline: as §1
[19] = Oral bioavailability in Sprague-Dawley rat at 3 mg/kg; format: ADME, organism-based; conditions: in vivo; outline: as §1
[20] = Selectivity ratio of pKi for human alpha1A adrenergic receptor to pKi for human Alpha-1B adrenergic receptor

Compound	Ki [4] [µM]	Ki [5] [µM]	IC50 (Cytochrome P450 2C19) [µM]	fraction unbound [6]	Ki [7] [µM]	IC50 [8] [µM]	fraction unbound [9]	IC50 (Cytochrome P450 1A2) [µM]	Ki (Histamine H1 receptor [10]) [µM]	IC50 (Cytochrome P450 2D6) [µM]	Ki (Histamine H1 receptor [11]) [µM]	Ki [13] [µM]	IC50 (Cytochrome P450 3A4) [µM]	IC50 (Cytochrome P450 2C9) [µM]	other results
O=C(O)[C@]12C[C@H]1CN(C1CC[C@]3(Cc4ccccc4Cc4ccccc43)C1)C2 (stereo partly drawn)	0.0631	0.398	> 10	0.08	0.0692	> 39.8	0.023	> 10	0.00537	> 10	0.0316	0.0316	> 10	> 10	half-life [1]: 5.3 h; clearance [2]: 0.3 L/h/kg; bioavailability [3]: 62%; Kp [12]: 2.2; Vd [14]: 2.4 L/kg
O=C(O)C1(F)CCN(C2CC[C@]3(Cc4ccccc4Cc4ccccc43)C2)CC1 (stereo partly drawn)	1	> 2	> 10	0.084	0.355	> 39.8	0.02	> 10	0.0123	> 10	0.0398	0.0501	> 10	> 10	clearance [15]: 3.66 L/h/kg; half-life [16]: 1.2 h; Kp [17]: 0.1; Vd [18]: 3.8 L/kg; bioavailability [19]: 22%
CN(C)C1CC[C@]2(Cc3ccccc3Cc3ccccc32)C1 (stereo partly drawn)	0.00794	0.0158									0.00398	0.0126			pKi [20]: < 6
